Experimental data as given in ChEMBL document CHEMBL2202989, “New adamantane phenylalkylamines with σ-receptor binding affinity and anticancer activity, associated with putative antagonism of neuropathic pain” (J Med Chem, 2012).

Experiments:
Type in all cases: functional
[1] = test system: HCT-15; test: Growth inhibition of human HCT15 cells after 48 hrs by SRB assay; settings: HCT-15, 48 h
Method in brief: (§1)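 Cells grown in RPMI 1640 with 5% heat-inactivated FCS, 2 mM L-glutamine and antibiotics, 37 °C, 5% CO2. Seeded at 3500–30000 cells/well and left 24 h before dosing. DMSO solutions added at 10-fold dilutions from 100 to 0.01 μM for 48 h. Cells TCA-fixed and SRB-stained, absorbance read at 540 nm; GI50 derived against the time-zero plate.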

[2] = test system: PC-3; test: Induction of apoptosis in human PC3 cells assessed as cleaved caspase3 containing cells at 5 uM by antibody-based FACS analysis (reference value: 3.2 %)
[3] = test system: BXPC-3; test: Cell cycle arrest in human BxPC3 cells assessed as accumulation at G2 phase at 5 uM after 24 hrs using propidium iodide staining by FACS analysis (reference value: 12 %)
Method in brief: (§2)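 Cells were plated 24 h before treatment and exposed for 24 h at final 0.5, 5, 15 and 50 μM in 0.5% DMSO, against vehicle-treated controls. Cells were then trypsinised and fixed in cold ethanol for 3 h at 4 °C. They were stained in a mix of RNase (200 μg/mL) and PI (1 mg/mL) for 45 min at room temperature in the dark. Flow cytometry used 488 nm excitation and 10 000 gated cells. Phase percentages were assigned from DNA content.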

[4] = test system: PC-3; test: Induction of apoptosis in human PC3 cells assessed as cleaved caspase3 containing cells at 0.5 uM by antibody-based FACS analysis (reference value: 3.2 %)
[5] = test system: BXPC-3; test: Induction of apoptosis in human BxPC3 cells assessed as cleaved caspase3 containing cells at 0.5 uM by antibody-based FACS analysis (reference value: 8.2 %)
[6] = test system: IGROV-1; test: Induction of apoptosis in human IGROV1 cells assessed as cleaved caspase3 containing cells at 0.5 uM by antibody-based FACS analysis (reference value: 3.9 %)
[7] = test system: BXPC-3; test: Induction of apoptosis in human BxPC3 cells assessed as late apoptosis at 0.5 uM using annexin V/7-AAD by FACS analysis (reference value: 9 %)
[8] = test system: IGROV-1; test: Induction of apoptosis in human IGROV1 cells assessed as cleaved caspase3 containing cells at 50 uM by antibody-based FACS analysis (reference value: 3.9 %)
[9] = test system: IGROV-1; test: Cell cycle arrest in human IGROV1 cells assessed as accumulation at >G2/M phase at 50 uM after 24 hrs using propidium iodide staining by FACS analysis (reference value: 21 %); method in brief: as §2
[10] = test system: DU-145; test: Antitumor activity against human DU145 cells xenografted in SCID mouse assessed as tumor growth inhibition at 55 mg/kg, ip administered 5 consecutive days in a week for two cycles measured after 2 cycles relative to control; settings: DU-145, ip, route intraperitoneal, read-out: TGI
Method in brief: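 DU145 xenografts were grown in SCID mice from 10^6-cell inocula, with at least 30 animals in total. Treatment started ip at a mean tumor volume of about 100 mm3. The test agent was given in 5% Tween 80; paclitaxel was dissolved in Cremophor and diluted in saline. Caliper volumes were taken twice weekly and %ΔT/ΔC calculated; two-tailed t test.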

[11] = test system: IGROV-1; test: Induction of apoptosis in human IGROV1 cells assessed as late apoptosis at 50 uM using annexin V/7-AAD by FACS analysis (reference value: 5 %)
[12] = test system: IGROV-1; test: Cell cycle arrest in human IGROV1 cells assessed as accumulation at G1 phase at 15 uM after 24 hrs using propidium iodide staining by FACS analysis (reference value: 27 %); method in brief: as §2
[13] = test system: BXPC-3; test: Cell cycle arrest in human BxPC3 cells assessed as accumulation at sub G1 phase at 0.5 uM after 24 hrs using propidium iodide staining by FACS analysis (reference value: 9 %); method in brief: as §2
[14] = test system: PC-3; test: Cell cycle arrest in human PC3 cells assessed as accumulation at S phase at 0.5 uM after 24 hrs using propidium iodide staining by FACS analysis (reference value: 42 %)
[15] = test system: IGROV-1; test: Cell cycle arrest in human IGROV1 cells assessed as accumulation at >G2/M phase at 15 uM after 24 hrs using propidium iodide staining by FACS analysis (reference value: 21 %); method in brief: as §2
[16] = test system: DU-145; test: Growth inhibition of human DU145 cells after 48 hrs by SRB assay; settings: DU-145, 48 h; method in brief: as §1
[17] = test system: PC-3; test: Induction of apoptosis in human PC3 cells assessed as total apoptotic death at 15 uM using annexin V/7-AAD by FACS analysis (reference value: 8 %)
Method in brief: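 Cells plated 24 h before treatment, then exposed 24 h to 0.5, 5, 15 or 50 μM compound (final DMSO 0.5%); vehicle controls included. Cells scraped and stained with annexin V-FITC and 7-AAD for 15 min on ice in the dark. Flow cytometry with 488 nm excitation, 10,000 gated cells. Early apoptosis was annexin V+/7-AAD−, late was annexin V+/7-AAD+.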

[18] = test system: MIA PaCa-2; test: Growth inhibition of human MIAPaCa2 cells after 48 hrs by SRB assay; settings: MIA PaCa-2, 48 h; method in brief: as §1
[19] = test system: OVCAR-5; test: Antitumor activity against human OVCAR5 cells xenografted in SCID mouse assessed as axillary metastasis at 55 mg/kg, ip administered 5 consecutive days in a week for two cycles measured after 2 cycles relative to control; settings: OVCAR-5, ip, route intraperitoneal, read-out: TGI
Method in brief: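 SCID mice carried OVCAR5 xenografts (10^6 cells per inoculum), 16 mice (32 tumors) per group, with ip dosing in 5% Tween 80 from a tumor volume of about 100 mm3. Caliper volume was measured twice weekly and %ΔT/ΔC derived. At termination, primary tumors were weighed and secondary metastases were scored at axillary and bone sites (n = 7−8). Two-tailed t test.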

[20] = test system: IGROV-1; test: Cell cycle arrest in human IGROV1 cells assessed as accumulation at G1 phase at 50 uM after 24 hrs using propidium iodide staining by FACS analysis (reference value: 27 %); method in brief: as §2
[21] = test system: IGROV-1; test: Cell cycle arrest in human IGROV1 cells assessed as accumulation at sub G1 phase at 15 uM after 24 hrs using propidium iodide staining by FACS analysis (reference value: 4 %)
[22] = test system: PC-3; test: Cell cycle arrest in human PC3 cells assessed as accumulation at G2 phase at 50 uM after 24 hrs using propidium iodide staining by FACS analysis (reference value: 12 %)
[23] = test system: IGROV-1; test: Cell cycle arrest in human IGROV1 cells assessed as accumulation at >G2/M phase at 5 uM after 24 hrs using propidium iodide staining by FACS analysis (reference value: 21 %); method in brief: as §2
[24] = test system: IGROV-1; test: Cell cycle arrest in human IGROV1 cells assessed as accumulation at G1 phase at 0.5 uM after 24 hrs using propidium iodide staining by FACS analysis (reference value: 27 %); method in brief: as §2
[25] = test system: IGROV-1; test: Cell cycle arrest in human IGROV1 cells assessed as accumulation at sub G1 phase at 0.5 uM after 24 hrs using propidium iodide staining by FACS analysis (reference value: 4 %)
[26] = read-out: LC50 (the source's name)

CN1CCN(CCCc2ccc(C(c3ccccc3)C34CC5CC(CC(C5)C3)C4)cc2)CC1 (stereo unspecified)
GI50 [1]: 3.5 µM
TGI [1]: 6.35 µM
CC50 [1, 26]: 0.0092 µM
Activity [2]: 2%
Activity [3]: 10%
Activity [4]: 1.7%
Activity [5]: 4%
Activity [6]: 4.2%
Activity [7]: 7%
Activity [8]: 15.8%
Activity [9]: 15%
inhibition in vivo at 55 mg/kg [10]: 71.4%
Activity [11]: 25%
Activity [12]: 23%
Activity [13]: 11%
Activity [14]: 38%
Activity [15]: 17%
GI50 [16]: 3.77 µM
TGI [16]: 7.11 µM
CC50 [16, 26]: 0.1 µM
Activity [17]: 16%
GI50 [18]: 9.39 µM
TGI [18]: 40.1 µM
CC50 [18, 26]: 0.0726 µM
inhibition in vivo at 55 mg/kg [19]: 25%
Activity [20]: 30%
Activity [21]: 12%
Activity [22]: 11%
Activity [23]: 20%
Activity [24]: 25%
Activity [25]: 4%
